Measurements as given in ChEMBL document CHEMBL1148024, “Novel inhibitors of fatty acid amide hydrolase” (Bioorg Med Chem Lett, 2007).
Activity calls are given as the source filed them. No cut-off for these calls is given here.

Legend:
[1] = target: T1, Fatty-acid amide hydrolase 1 (Homo sapiens, UniProt O00519); experiment: Inhibition of human FAAH expressed in H4 cells; type: cell-based
T1 sequence (O00519 whole entry): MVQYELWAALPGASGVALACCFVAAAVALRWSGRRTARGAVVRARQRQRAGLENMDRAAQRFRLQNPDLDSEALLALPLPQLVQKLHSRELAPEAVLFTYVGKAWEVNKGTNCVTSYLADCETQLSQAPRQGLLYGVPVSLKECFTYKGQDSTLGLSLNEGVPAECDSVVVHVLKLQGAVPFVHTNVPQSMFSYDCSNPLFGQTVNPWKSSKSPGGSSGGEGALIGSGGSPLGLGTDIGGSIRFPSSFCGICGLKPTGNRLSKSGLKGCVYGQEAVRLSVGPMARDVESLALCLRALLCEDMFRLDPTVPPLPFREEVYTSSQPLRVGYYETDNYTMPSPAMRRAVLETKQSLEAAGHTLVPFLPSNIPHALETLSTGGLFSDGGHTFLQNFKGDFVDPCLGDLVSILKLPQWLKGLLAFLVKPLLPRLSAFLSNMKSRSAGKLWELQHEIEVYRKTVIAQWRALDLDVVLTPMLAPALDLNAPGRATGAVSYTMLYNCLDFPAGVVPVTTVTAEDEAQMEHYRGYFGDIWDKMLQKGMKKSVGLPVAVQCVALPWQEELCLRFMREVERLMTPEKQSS
Outline: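 Enzyme source: crude membrane homogenates from H4 cells transfected with human FAAH. Activity measured by a modified Omeir et al. method. IC50 taken from a four-parameter logistic fit of dose–response curves.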

Rattus norvegicus [2] = experiment: Antinociceptive effect in rat persistent pain model assessed as suppression of formalin-induced paw flinches at 20 mg/kg, iv relative to control; type: functional, organism-based; set-up: dose 20 mg/kg
Cannabinoid receptor 1 = Cannabinoid receptor 1 (Homo sapiens, UniProt P21554); experiment: Displacement of [3H]CP-55940 from CB1 receptor expressed in HEK cells; type: cell-based, HEK293
Rattus norvegicus [3] = experiment: Antinociceptive effect in rat persistent pain model assessed as suppression of formalin-induced paw flinches at 20 mg/kg, iv in presence of SR-141716A; type: functional, organism-based; set-up: dose 20 mg/kg
Outline: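 CB1 antagonist SR141716A was given ip at 3 or 10 mg/kg at -30 min. Test compound (20 mg/kg) followed iv via jugular catheter at -15 min, then subcutaneous paw formalin at 0 min. Paw-flinch frequency was scored in Phase I (acute) and Phase II (persistent). Groups were compared with vehicle by Dunnett's test.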

[4] = target: T2, Cytosolic phospholipase A2 (Homo sapiens, UniProt P47712); experiment: Inhibition of cPLA2 activity
T2 sequence (P47712 whole entry): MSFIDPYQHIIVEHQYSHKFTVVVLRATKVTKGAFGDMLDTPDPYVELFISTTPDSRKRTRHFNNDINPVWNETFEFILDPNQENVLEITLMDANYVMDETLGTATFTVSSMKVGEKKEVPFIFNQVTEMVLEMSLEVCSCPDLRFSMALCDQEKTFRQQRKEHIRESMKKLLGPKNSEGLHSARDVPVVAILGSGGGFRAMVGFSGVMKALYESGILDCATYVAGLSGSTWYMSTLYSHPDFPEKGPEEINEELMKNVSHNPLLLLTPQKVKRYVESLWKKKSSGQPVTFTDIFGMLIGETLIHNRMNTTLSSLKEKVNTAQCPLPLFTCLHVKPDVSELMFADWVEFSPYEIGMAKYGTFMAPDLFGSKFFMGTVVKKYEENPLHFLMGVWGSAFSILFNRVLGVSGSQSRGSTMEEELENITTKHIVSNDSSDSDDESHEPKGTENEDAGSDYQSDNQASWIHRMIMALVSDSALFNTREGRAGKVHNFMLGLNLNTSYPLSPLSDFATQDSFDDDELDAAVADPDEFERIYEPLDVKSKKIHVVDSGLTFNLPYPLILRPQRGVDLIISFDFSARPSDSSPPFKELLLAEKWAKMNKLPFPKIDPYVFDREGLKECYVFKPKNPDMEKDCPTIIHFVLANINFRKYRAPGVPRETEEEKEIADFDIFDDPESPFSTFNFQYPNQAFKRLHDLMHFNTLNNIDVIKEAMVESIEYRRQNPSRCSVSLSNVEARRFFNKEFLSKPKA

Rattus norvegicus [5] = experiment: Effect on neuropathic pain in rat chung model assessed as reversal of tactile allodynia at 20 mg/kg, iv; type: functional, organism-based; set-up: dose 20 mg/kg
Cannabinoid receptor 2 = Cannabinoid receptor 2 (Homo sapiens, UniProt P34972); experiment: Displacement of [3H]CP-55940 from CB2 receptor expressed in CHO cells; type: cell-based
Rattus norvegicus [6] = experiment: Antinociceptive effect in rat at 10 mg/kg, iv by thermal escape test; type: functional, organism-based; set-up: dose 10 mg/kg
Outline: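 Rats were dosed iv with test compound at 0.1, 1 and 10 mg/kg, 15 min before exogenous anandamide (1 mg/kg, iv). Antinociception was read in the Hargreaves thermal escape test from 3 to 30 min after anandamide.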

Chain of Cannabinoid receptor 2 (P34972 whole entry): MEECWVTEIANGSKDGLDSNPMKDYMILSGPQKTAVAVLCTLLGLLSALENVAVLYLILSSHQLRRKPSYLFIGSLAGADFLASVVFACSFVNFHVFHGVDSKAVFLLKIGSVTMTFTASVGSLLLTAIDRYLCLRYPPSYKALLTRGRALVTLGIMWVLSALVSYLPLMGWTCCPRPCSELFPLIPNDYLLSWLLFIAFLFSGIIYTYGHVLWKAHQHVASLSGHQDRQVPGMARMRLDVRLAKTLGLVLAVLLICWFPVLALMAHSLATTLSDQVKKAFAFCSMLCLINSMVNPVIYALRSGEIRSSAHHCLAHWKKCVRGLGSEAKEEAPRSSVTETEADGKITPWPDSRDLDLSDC
Chain of Cannabinoid receptor 1 (P21554 whole entry): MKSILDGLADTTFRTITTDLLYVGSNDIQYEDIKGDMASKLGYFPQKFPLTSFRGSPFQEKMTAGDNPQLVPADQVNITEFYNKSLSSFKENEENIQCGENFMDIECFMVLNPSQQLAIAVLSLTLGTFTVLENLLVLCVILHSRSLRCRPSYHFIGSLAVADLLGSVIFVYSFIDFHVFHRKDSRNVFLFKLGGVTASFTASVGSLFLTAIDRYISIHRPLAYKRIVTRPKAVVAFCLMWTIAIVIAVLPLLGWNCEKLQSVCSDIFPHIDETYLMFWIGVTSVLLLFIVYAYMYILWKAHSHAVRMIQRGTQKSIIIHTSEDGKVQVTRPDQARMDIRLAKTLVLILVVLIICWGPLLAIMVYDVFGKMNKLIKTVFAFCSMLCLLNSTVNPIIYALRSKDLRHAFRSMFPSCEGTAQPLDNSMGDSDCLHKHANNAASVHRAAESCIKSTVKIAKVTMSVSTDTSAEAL

Question: Which IC50 [1] does the source give for CCCN(CCCCCCn1c(C)nc(-c2ccccc2)c1-c1ccccc1)C(=O)Oc1ccccc1F here?
Answer: > 100000 nM

Question: For CCOC(=O)CCCCCn1c(CC)nc(-c2ccccc2)c1-c1ccccc1, which IC50 [1] is on record?
Answer: 32 nM

Question: Cc1nc(-c2ccc(F)cc2)c(-c2ccc(F)cc2)n1CCCCCCNC(=O)Oc1ccccc1F was tested. Which IC50 [1] did it give?
Answer: 10 nM

Question: With Cc1nc(-c2ccccc2)c(-c2ccccc2)n1CCCCCCNC(=O)Oc1ccccc1F as the compound, how does the Activity (Rattus norvegicus [2]) read?
Answer: Active

Question: And the Ki (Cannabinoid receptor 1)?
Answer: 23000 nM

Question: What about the Activity (Rattus norvegicus [3]) of the same compound?
Answer: inactive

Question: And the Ki [4]?
Answer: 15000 nM

Question: And the Activity (Rattus norvegicus [5])?
Answer: Active

Question: And the Ki (Cannabinoid receptor 2)?
Answer: 28000 nM

Question: And the IC50 [1]?
Answer: 2 nM

Question: What about the Activity (Rattus norvegicus [6]) of the same compound?
Answer: inactive

Question: Which Activity (Rattus norvegicus [6]) does the source give for CCCCC/C=C\C/C=C\C/C=C\C/C=C\CCCC(=O)NCCO here?
Answer: inactive

Question: Which IC50 [1] does the source give for Cc1nc(-c2ccccc2)c(-c2ccccc2)n1CCCCCCNC(=O)Oc1ccccc1 here?
Answer: 5.3 nM

Question: With CCOC(=O)CCCCCCn1c(C)nc(-c2ccc(F)cc2)c1-c1ccc(F)cc1 as the compound, how does the IC50 [1] read?
Answer: 64 nM

Question: For CCOC(=O)CCCCOc1ccc(-n2cnc(-c3ccccc3)c2-c2ccccc2)cc1, which IC50 [1] is on record?
Answer: > 10000 nM

Question: For CCOC(=O)CCCCCCn1c(CC)nc(-c2ccccc2)c1-c1ccccc1, which IC50 [1] is on record?
Answer: 11 nM

Question: For CCOC(=O)CC(CC)CCCCCn1c(C)nc(-c2ccccc2)c1-c1ccccc1 (centres undefined), which IC50 [1] is on record?
Answer: 9900 nM

Question: For COC(=O)COc1ccc(-n2cnc(-c3ccccc3)c2-c2ccccc2)cc1, which IC50 [1] is on record?
Answer: 670 nM

Question: How did the IC50 [1] turn out when CCOC(=O)CC(C)CCCCCn1c(C)nc(-c2ccccc2)c1-c1ccccc1 (centres undefined) was run?
Answer: 130 nM

Question: For Cc1nc(-c2ccccc2)c(-c2ccccc2)n1CCCCCC(NC(=O)Oc1ccccc1F)C(C)C (centres undefined), which IC50 [1] is on record?
Answer: 250 nM

Question: How did the IC50 [1] turn out when CNC(=O)NCCCCCCn1c(C)nc(-c2ccccc2)c1-c1ccccc1 was run?
Answer: > 10000 nM

Question: Which IC50 [1] does the source give for CNC(=O)CCCCCCn1c(C)nc(-c2ccccc2)c1-c1ccccc1 here?
Answer: 1700 nM

Question: Which IC50 [1] does the source give for Cc1nc(-c2ccccc2)c(-c2ccccc2)n1CCCCCCC(=O)N(C)C here?
Answer: 970 nM

Question: With CCN(CCCCCCn1c(C)nc(-c2ccccc2)c1-c1ccccc1)C(=O)Oc1ccccc1F as the compound, how does the IC50 [1] read?
Answer: > 100000 nM

Question: CCc1nc(-c2ccccc2)c(-c2ccccc2)n1CCCCCCCC(=O)OC was tested. Which IC50 [1] did it give?
Answer: 31 nM

Question: How did the IC50 [1] turn out when CCC(CCCCCn1c(C)nc(-c2ccccc2)c1-c1ccccc1)NC(=O)Oc1ccccc1F (centres undefined) was run?
Answer: 30 nM

Question: For Cc1nc(-c2ccccc2)c(-c2ccccc2)n1CCCCCCNC(=O)Nc1ccccc1, which IC50 [1] is on record?
Answer: 10000 nM

Question: For CCOC(=O)CCCOc1ccc(-n2cnc(-c3ccccc3)c2-c2ccccc2)cc1, which IC50 [1] is on record?
Answer: 64 nM

Question: With COC(=O)COc1cccc(-n2cnc(-c3ccccc3)c2-c2ccccc2)c1 as the compound, how does the IC50 [1] read?
Answer: 6500 nM

Question: How did the IC50 [1] turn out when CCOC(=O)CCCOc1cccc(-n2cnc(-c3ccccc3)c2-c2ccccc2)c1 was run?
Answer: 91 nM

Question: For Cc1nc(-c2ccccc2)c(-c2ccccc2)n1CCCCCC(C)NC(=O)Oc1ccccc1F (centres undefined), which IC50 [1] is on record?
Answer: 4.2 nM

Question: Which IC50 [1] does the source give for Cc1nc(-c2ccccc2)c(-c2ccccc2)n1CCCCCC(NC(=O)Oc1ccccc1F)c1ccccc1 (centres undefined) here?
Answer: 110 nM

Question: How did the IC50 [1] turn out when Cc1nc(-c2ccc(F)cc2)c(-c2ccc(F)cc2)n1CCCCCCNC(=O)Oc1c(F)cccc1F was run?
Answer: 24 nM

Question: How did the IC50 [1] turn out when CCOC(=O)CC(CCCCCn1c(C)nc(-c2ccccc2)c1-c1ccccc1)C(C)C (centres undefined) was run?
Answer: > 100000 nM
